The target in data set [1] is T1, 5-hydroxytryptamine receptor 1A (Rattus norvegicus, UniProt P19327).
T1 sequence (P19327 whole entry): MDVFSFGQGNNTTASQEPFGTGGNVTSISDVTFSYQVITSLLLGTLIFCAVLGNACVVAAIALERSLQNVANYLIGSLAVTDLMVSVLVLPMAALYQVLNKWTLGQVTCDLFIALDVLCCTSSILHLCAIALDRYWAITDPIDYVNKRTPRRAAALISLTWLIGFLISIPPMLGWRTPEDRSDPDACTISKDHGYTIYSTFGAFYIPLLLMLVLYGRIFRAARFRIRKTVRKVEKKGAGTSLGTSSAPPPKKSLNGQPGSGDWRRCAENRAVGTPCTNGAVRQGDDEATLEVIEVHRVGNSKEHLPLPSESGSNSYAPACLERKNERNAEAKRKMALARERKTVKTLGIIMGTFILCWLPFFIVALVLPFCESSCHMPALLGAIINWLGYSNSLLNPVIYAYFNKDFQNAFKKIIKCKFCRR
Put plainly: In vitro displacement of radioactively labeled ligand [3H]8-OH-DPAT from 5-hydroxytryptamine 1A receptor site in CHO cells. It is filed as cell-based.

A further data set deals with D(2) dopamine receptor (Rattus norvegicus, UniProt P61169). Nature of the data set: Displacement of [3H]U-86170 from Dopamine receptor D2. The procedure, abridged: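 Competition binding at cloned D2 receptors expressed in CHO-K1 cells, using the agonist [3H]U86170 (62 Ci/mmol, 2 nM) against 11 dilutions of test compound. IC50 was fitted to a one-site model by nonlinear least squares. Ki was obtained with the Cheng–Prusoff equation.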
Sequence of D(2) dopamine receptor (P61169 whole entry): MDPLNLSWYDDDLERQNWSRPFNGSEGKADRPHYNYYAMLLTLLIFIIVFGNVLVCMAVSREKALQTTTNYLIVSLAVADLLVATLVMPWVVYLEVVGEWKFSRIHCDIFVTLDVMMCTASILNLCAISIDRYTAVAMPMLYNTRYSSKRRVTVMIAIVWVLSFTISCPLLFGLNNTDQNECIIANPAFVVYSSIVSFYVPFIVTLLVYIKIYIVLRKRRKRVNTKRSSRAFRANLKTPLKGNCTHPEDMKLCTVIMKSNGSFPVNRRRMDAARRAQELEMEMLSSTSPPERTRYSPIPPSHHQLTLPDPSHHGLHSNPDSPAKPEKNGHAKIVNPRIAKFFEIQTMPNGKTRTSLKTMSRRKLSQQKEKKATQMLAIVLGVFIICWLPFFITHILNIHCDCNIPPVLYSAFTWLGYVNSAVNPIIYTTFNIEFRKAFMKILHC

The species named for data set [2] is Rattus norvegicus. Nature of the data set: (§1) In vitro metabolic stability of the test compound was evaluated after incubation in the presence of freshly isolated rat hepatocytes. It is filed as functional, Hepatocyte. Set-up: reference not given here. The procedure, abridged: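 Rat hepatocytes were isolated by modified collagenase perfusion and incubated as suspensions (5 million cells/mL) with each compound at three concentrations. Parent loss was followed by HPLC. Initial rates gave apparent Vmax and Km by direct linear plot, with CLint = Vmax/Km. Stability is expressed relative to a reference compound incubated at the same time.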

Data set [3] concerns Rattus norvegicus. Nature of the data set: postsynaptic effects was assessed by the increase in the locomotor activity (reversal of reserpine induced hypokinesia) during a 30 min period after subcutaneous administration using photocell motility meters at the dose of 0.8(micr oM/kg). It is filed as ADME, organism-based. The following applies: in vivo, sc, 0.5 h. The method, boiled down:
(§2)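 Reserpine 5 mg/kg sc was given 18 h before testing to male Sprague–Dawley rats. Test drug was given sc in the neck, and rats were placed singly in photocell motility meters. Accumulated counts were recorded over 30 min (mean, n = 4), with gross behaviour observed throughout. Student's t test was applied.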

Data set [4] has as its system Rattus norvegicus. Put plainly: (§3) 5-HTP accumulation in limbic system was determined in vivo. It is filed as functional. The procedure, abridged:
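Male Sprague–Dawley rats (200–300 g), pretreated with reserpine 5 mg/kg sc 18 h before. Test drug given sc. 5-HTP measured in limbic brain tissue by HPLC with electrochemical detection. Dose–response curves were built from four to six dose levels (n = 4) for each substance and brain area. ED50 reported in μmol/kg sc.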

Data set [5] deals with Rattus norvegicus. Nature of the data set: in vivo effects on DA (dopamine) synthesis in cortex was reported after subcutaneous administration to reserpinized rats; inactive at a dose of 2.1. It is filed as functional, organism-based.
Data set [6] has as its system Rattus norvegicus. Nature of the data set: In vivo effects on DA (dopamine) synthesis in corps striatum was reported after subcutaneous administration to reserpinized rats; inactive at a dose of 2.1. It is filed as functional, organism-based.
The species named for data set [7] is Rattus norvegicus. The description is as §1. It is filed as ADME, Hepatocyte. The method, boiled down:
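Rat hepatocytes were prepared by a modified collagenase perfusion method. Each compound was incubated at three concentrations in suspension at 5 million cells/mL. Initial rates were analysed by direct linear plot to give apparent Vmax and Km, and CLint = Vmax/Km. Rates were measured by HPLC and expressed relative to a reference compound incubated at the same time.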

Data set [8] concerns Rattus norvegicus. Described as §3. It is filed as functional. The method, boiled down: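 Male Sprague–Dawley rats (200–300 g) pretreated with reserpine 5 mg/kg sc 18 h beforehand; test drug given sc in neck, 5 mL/kg, neutral pH. 5-HTP in limbic system measured by HPLC with electrochemical detection.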
The source holds these as a separate data set.

Data set [9] concerns Rattus norvegicus. Put plainly: in vivo effects on DA (dopamine) synthesis in cortex was reported after subcutaneous administration to reserpinized rats. It is filed as functional, organism-based.
Data set [10] concerns Rattus norvegicus. Put plainly: postsynaptic effects was assessed by the increase in the locomotor activity (reversal of reserpine induced hypokinesia) during a 30 min period after subcutaneous administration using photocell motility meters at the dose of 0.2 (mic roM/kg). It is filed as functional. The method, boiled down:
as §2

Data set [11] has as its system Rattus norvegicus. Put plainly: In vivo effects on DA (dopamine) synthesis in corps striatum was reported after subcutaneous administration to reserpinized rats; I = inactive at highest dose 45 umol/kg. It is filed as functional, organism-based.
Data set [12] deals with Rattus norvegicus. Nature of the data set: In vivo effects on DA (dopamine) synthesis in corps striatum was reported after subcutaneous administration to reserpinized rats; inactive at a dose of 50. It is filed as functional, organism-based. The method, boiled down:
(§4)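 Male Sprague–Dawley rats (200–300 g) given reserpine 5 mg/kg sc 18 h before; compounds sc in neck region, 5 mL/kg. DOPA accumulation in striatum or cortex measured by HPLC with electrochemical detection.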

The test system of data set [13] is Rattus norvegicus. Nature of the data set: in vivo effects on DA (dopamine) synthesis in cortex was reported after subcutaneous administration to reserpinized rats; inactive at a dose of 50. It is filed as functional, organism-based. The method, boiled down:
as §4

The test system of data set [14] is Rattus norvegicus. Nature of the data set: postsynaptic effects was assessed by the increase in the locomotor activity (reversal of reserpine induced hypokinesia) during a 30 min period after subcutaneous administration using photocell motility meters at the dose of 10(micro M/kg). It is filed as ADME, organism-based. The following applies: in vivo, sc, 0.5 h. The method, boiled down:
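Male Sprague–Dawley rats got reserpine 5 mg/kg sc in the neck 18 h before testing. Compound was given sc in the neck (5 mL/kg), and rats were placed singly in photocell motility meters. Accumulated counts were recorded over 30 min, mean ± SEM, n = 4, with Student's t test against reserpinized controls. Testing ran 9 a.m.–1 p.m.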

Data set [15] relates to Rattus norvegicus. Put plainly: postsynaptic effects was assessed by the increase in the locomotor activity (reversal of reserpine induced hypokinesia) during a 30 min period after subcutaneous administration using photocell motility meters at the dose of 3.1(micr oM/kg). It is filed as ADME, organism-based. The following applies: in vivo, sc, 0.5 h. The method, boiled down:
as §2

Data set [16] has as its system Rattus norvegicus. Put plainly: in vivo effects on DA (dopamine) synthesis in cortex was reported after subcutaneous administration to reserpinized rats; inactive at a dose of 3.1. It is filed as functional, organism-based.
Data set [17] relates to Rattus norvegicus. Put plainly: In vivo effects on DA (dopamine) synthesis in corps striatum was reported after subcutaneous administration to reserpinized rats; inactive at a dose of 3.1. It is filed as functional, organism-based.

Consider four molecules from ChEMBL document CHEMBL1128248, “C-9 and N-substituted analogs of cis-(3aR)-(-)-2,3,3a,4,5,9b-hexahydro-3- propyl-1H-benz[e]indole-9-carboxamide: 5-HT1A receptor agonists with various degrees of metabolic stability” (J Med Chem, 1995).

SMILES strings stand for the structures. The source made the active and inactive calls. The calls are words filed in the database; no cut-off is given here.

For the molecule `CCCN1CC[C@H]2c3c(cccc3C(C)=O)CC[C@H]21`, the inhibition constant (Ki) (as a rule, the dissociation constant of the complex between target and ligand, obtained from inhibition or displacement) in [1] is 0.4 nM; on D(2) dopamine receptor, 91 nM. Also, the Metabolic stability in the data set filed under Rattus norvegicus [2] is 0.13. Also, in the data set with Rattus norvegicus [3], the Locomotor activity was found to be 115. In addition, the ED50 (as a rule, the dose at which the effect has come halfway, by size or by number of responders) in the data set with Rattus norvegicus [4] is 0.0125 µmol/kg. The ED50 result in the data set with Rattus norvegicus [5] and with Rattus norvegicus [6] was “inactive” each time.

Consider `CCCN(CCC)C1CCc2cccc(O)c2C1` (stereo unspecified) [8-OH-DPAT], for which, in the data set filed under Rattus norvegicus [7], the Metabolic stability turned out to be 0.16. Moreover, affinity at D(2) dopamine receptor was put at a Ki of 86 nM. Further, the ED50 in the data set with Rattus norvegicus [8] amounted to 0.052 µmol/kg. Further, the ED50 result with Rattus norvegicus [9] and with Rattus norvegicus [11] was “inactive” in each case. Moreover, the Locomotor activity in the data set with Rattus norvegicus [10] came to 66.

Consider `CCCNC(=O)c1cccc2c1[C@@H]1CCN(CCC)[C@@H]1CC2`, for which the inhibitory constant (Ki) in data set [1] was 52 nM; on D(2) dopamine receptor, more than 1000 nM. Moreover, the ED50 result with Rattus norvegicus [12] and in the data set with Rattus norvegicus [13] was “inactive” each time. Moreover, in the data set on Rattus norvegicus [14], the Locomotor activity stood at 58. Moreover, the median effective dose (ED50) with Rattus norvegicus [4] was 4 µmol/kg.

On to `CCCC(=O)c1cccc2c1[C@@H]1CCN(CCC)[C@@H]1CC2`, for which the results for the Ki (in data set [1]; at D(2) dopamine receptor) were 0.7 nM and 22 nM, respectively. The Metabolic stability in the data set filed under Rattus norvegicus [2] is given as 0.05. In addition, the Locomotor activity in the data set with Rattus norvegicus [15] stood at 631. Besides, it took a dose of 0.26 µmol/kg to reach the 50% effect level in the data set with Rattus norvegicus [4] (ED50). Besides, the ED50 entry with Rattus norvegicus [16] and in the data set on Rattus norvegicus [17] was “inactive” each time.
